The values below come from ChEMBL document CHEMBL1137737, “Synthesis, antimicrobial and cytotoxic activities of 1,3,4-oxadiazoles, 1,3,4-thiadiazoles and 1,2,4-triazoles” (Eur J Med Chem, 2009).

Assay [1] concerns Staphylococcus aureus. Briefly: Antibacterial activity against Staphylococcus aureus NCIM 5021 at 100 ug/disk after 24 hrs by agar disc-diffusion method. The class given is functional. The note with it: NCIM 5021, 24 h, read-out: DIZ. The method, boiled down:
(§1)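 Sterile 6 mm filter-paper discs are soaked in compound solution in DMSO and placed on nutrient agar plates already inoculated with each organism. Plates are incubated at 37 °C. The diameter of the growth-inhibition zone is read after 24 h for bacteria and after 48 h for fungi.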

For assay [2], the system named is Bacillus subtilis. Briefly: Antibacterial activity against Bacillus subtilis NCIM 2063 at 100 ug/disk after 24 hrs by agar disc-diffusion method. In kind it is functional. The note with it: NCIM 2063, 24 h, read-out: DIZ. The method, boiled down:
as §1
For orientation: In agar diffusion tests the substance spreads into inoculated agar from a disc or well.

Assay [3] relates to Klebsiella pneumoniae. Briefly: Antibacterial activity against Klebsiella pneumoniae NCIM 2957 at 100 ug/disk after 24 hrs by agar disc-diffusion method. In kind it is functional. The note with it: NCIM 2957, 24 h, read-out: DIZ. In short, it runs like this: as §1
Assay [4] deals with Proteus vulgaris. The assay is described as follows: Antibacterial activity against Proteus vulgaris NCIM 2027 at 100 ug/disk after 24 hrs by agar disc-diffusion method. In kind it is functional. The note with it: NCIM 2027, 24 h, read-out: DIZ. In short, it runs like this: as §1
For assay [5], the system named is Fusarium solani. Briefly: Antifungal activity against Fusarium solani NCIM 1330 at 100 ug/disk after 48 hrs by agar disc-diffusion method. In kind it is functional. The note with it: NCIM 1330, 48 h, read-out: DIZ. The method, boiled down:
as §1

Assay [6] has as its system Curvularia lunata. The assay is described as follows: Antifungal activity against Curvularia lunata NCIM 716 at 100 ug/disk after 48 hrs by agar disc-diffusion method. In kind it is functional. The note with it: NCIM 716, 48 h, read-out: DIZ. The method, boiled down:
as §1

The subject of assay [7] is Aspergillus niger. The assay is described as follows: Antifungal activity against Aspergillus niger NCIM 596 at 100 ug/disk after 48 hrs by agar disc-diffusion method. The class given is functional. The note with it: NCIM 596, 48 h, read-out: DIZ. In short, it runs like this: as §1
For assay [8], the system named is Staphylococcus aureus. Briefly: Antibacterial activity against Staphylococcus aureus NCIM 5021 at 200 ug/disk after 24 hrs by agar disc-diffusion method. In kind it is functional. The following applies: NCIM 5021, 24 h, read-out: DIZ. In short, it runs like this:
as §1

Assay [9] deals with Bacillus subtilis. The assay is described as follows: Antibacterial activity against Bacillus subtilis NCIM 2063 at 200 ug/disk after 24 hrs by agar disc-diffusion method. The class given is functional. The following applies: NCIM 2063, 24 h, read-out: DIZ. In short, it runs like this:
as §1

Assay [10] relates to Klebsiella pneumoniae. The assay is described as follows: Antibacterial activity against Klebsiella pneumoniae NCIM 2957 at 200 ug/disk after 24 hrs by agar disc-diffusion method. The class given is functional. The following applies: NCIM 2957, 24 h, read-out: DIZ. The method, boiled down: as §1
For assay [11], the system named is Proteus vulgaris. Briefly: Antibacterial activity against Proteus vulgaris NCIM 2027 at 200 ug/disk after 24 hrs by agar disc-diffusion method. In kind it is functional. The note with it: NCIM 2027, 24 h, read-out: DIZ. The method, boiled down:
as §1

Assay [12] has as its system Fusarium solani. Briefly: Antifungal activity against Fusarium solani NCIM 1330 at 200 ug/disk after 48 hrs by agar disc-diffusion method. In kind it is functional. The following applies: NCIM 1330, 48 h, read-out: DIZ. In short, it runs like this: as §1
Assay [13] concerns Curvularia lunata. The assay is described as follows: Antifungal activity against Curvularia lunata NCIM 716 at 200 ug/disk after 48 hrs by agar disc-diffusion method. The class given is functional. The note with it: NCIM 716, 48 h, read-out: DIZ. In short, it runs like this:
as §1

For assay [14], the system named is Aspergillus niger. Briefly: Antifungal activity against Aspergillus niger NCIM 596 at 200 ug/disk after 48 hrs by agar disc-diffusion method. In kind it is functional. The following applies: NCIM 596, 48 h, read-out: DIZ. In short, it runs like this: as §1
Assay [15] has as its system Staphylococcus aureus. The assay is described as follows: Antibacterial activity against Staphylococcus aureus NCIM 5021 after 24 hrs by microdilution susceptibility method. In kind it is functional. The following applies: NCIM 5021, 24 h. The method, boiled down: (§2)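 This is a microdilution susceptibility test. Organism suspensions are inoculated into wells holding the dilution series, then incubated at 36 °C for 24 h (bacteria) or 48 h (fungi). MIC is the lowest concentration giving no turbidity, i.e. complete inhibition of visible growth.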
(Broth dilution looks for growth in wells or tubes with falling amounts of substance.)

For assay [16], the system named is Bacillus subtilis. The assay is described as follows: Antibacterial activity against Bacillus subtilis NCIM 2063 after 24 hrs by microdilution susceptibility method. The following applies: NCIM 2063, 24 h. In kind it is functional. In short, it runs like this: as §2
The test system of assay [17] is Fusarium solani. Briefly: Antifungal activity against Fusarium solani NCIM 1330 after 48 hrs by microdilution susceptibility method. In kind it is functional. The following applies: NCIM 1330, 48 h. The method, boiled down: as §2
The test system of assay [18] is Curvularia lunata. The assay is described as follows: Antifungal activity against Curvularia lunata NCIM 716 after 48 hrs by microdilution susceptibility method. The class given is functional. The note with it: NCIM 716, 48 h. In short, it runs like this:
as §2

For assay [19], the system named is Aspergillus niger. The assay is described as follows: Antifungal activity against Aspergillus niger NCIM 596 after 48 hrs by microdilution susceptibility method. In kind it is functional. The following applies: NCIM 596, 48 h. In short, it runs like this: as §2
Assay [20] has as its system A549. Briefly: Cytotoxicity against human A549 cells at 250 uM by MTT assay relative to control. The class given is functional. The method, boiled down:
(§3)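 A549 lung adenocarcinoma cells are grown in DMEM with 10% FBS and penicillin–streptomycin. Compounds come from a 10 mM DMSO stock, are diluted in medium, and are added 2–4 h after plating. Viability is (treated − background)/(untreated − background) × 100, with a DMSO vehicle control. The experiment was run in duplicate with triplicate readings.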
For orientation: Tetrazolium assays rely on reduction of a dye to a coloured formazan, in cell work by metabolically active cells.

The subject of assay [21] is A549. The assay is described as follows: Cytotoxicity against human A549 cells at 250 uM by MTT assay in presence of 0.2% fetal bovine serum. In kind it is functional. The method, boiled down: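 MTT viability assay on A549 cells as for the other cytotoxicity lines, but with 0.2% serum in the medium in place of 10% FBS. Compounds are diluted in medium from a 10 mM DMSO stock and exposure lasts 48 h.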

Assay [22] has as its system Klebsiella pneumoniae. Briefly: Antibacterial activity against Klebsiella pneumoniae NCIM 2957 after 24 hrs by microdilution susceptibility method. The class given is functional. The note with it: NCIM 2957, 24 h. The method, boiled down: as §2
For assay [23], the system named is Proteus vulgaris. Briefly: Antibacterial activity against Proteus vulgaris NCIM 2027 after 24 hrs by microdilution susceptibility method. In kind it is functional. The following applies: NCIM 2027, 24 h. The method, boiled down: as §2
The test system of assay [24] is A549. Briefly: Cytotoxicity against human A549 cells at 250 uM by MTT assay. In kind it is functional, cell-based. In short, it runs like this:
as §3

Values after ≈ are worked out from the molar mass of the structure shown. Active and inactive are the calls of the source. The rule behind the calls is not given here.

In general, MIC refers to the lowest concentration that inhibits growth of the organism. For the compound `O=S(=O)(Cc1ccc(Cl)cc1)Cc1nnc(-c2ccccc2Cl)o1`, the zone of inhibition at 100 µg/disc in the assay with Staphylococcus aureus [1] is 20 mm; in the assay with Bacillus subtilis [2], 19 mm; in the assay with Klebsiella pneumoniae [3], 17 mm; in the assay with Proteus vulgaris [4] it was 15 mm; in the assay with Fusarium solani [5], 18 mm; with Curvularia lunata [6] it was 16 mm. Further, the zone of inhibition at 100 µg/disc in the assay with Aspergillus niger [7] is 17 mm. For the same compound, the zone of inhibition at 200 µg/disc in the assay with Staphylococcus aureus [8] turned out to be 23 mm; in the assay on Bacillus subtilis [9], 21 mm; in the assay with Klebsiella pneumoniae [10], 20 mm; in the assay with Proteus vulgaris [11], 18 mm; in the assay on Fusarium solani [12], 22 mm; with Curvularia lunata [13], 19 mm. Moreover, in the assay on Aspergillus niger [14], the zone of inhibition at 200 µg/disc stood at 21 mm. Further, the MIC in the assay with Staphylococcus aureus [15] was determined as 200 µg/mL (≈ 522 µM); in the assay with Bacillus subtilis [16] it was 400 µg/mL (≈ 1040 µM); in the assay on Fusarium solani [17], 200 µg/mL (≈ 522 µM); with Curvularia lunata [18], 200 µg/mL (≈ 522 µM); in the assay on Aspergillus niger [19], 200 µg/mL (≈ 522 µM). Besides, the Activity with A549 [20] and in the assay with A549 [21] was 50% each time.
Turning to `Nn1c(CS(=O)(=O)Cc2ccc(Cl)cc2)nnc1-c1ccccc1Cl`, the zone of inhibition at 100 µg/disc in the assay on Staphylococcus aureus [1] is 32 mm; in the assay with Bacillus subtilis [2] it was 37 mm; in the assay on Klebsiella pneumoniae [3] it was 33 mm; with Proteus vulgaris [4], 31 mm; in the assay with Fusarium solani [5], 29 mm; with Curvularia lunata [6], 27 mm. Also, in the assay with Aspergillus niger [7], the zone of inhibition at 100 µg/disc turned out to be 22 mm. Moreover, the zone of inhibition at 200 µg/disc was found to be 37 mm with Staphylococcus aureus [8]; 39 mm with Bacillus subtilis [9]; 36 mm in the assay with Klebsiella pneumoniae [10]; 34 mm in the assay on Proteus vulgaris [11]; 32 mm in the assay on Fusarium solani [12]; 31 mm with Curvularia lunata [13]. Further, in the assay on Aspergillus niger [14], the zone of inhibition at 200 µg/disc was found to be 24 mm. Besides, the MIC is 25 µg/mL (≈ 62.9 µM) against Staphylococcus aureus [15]; 25 µg/mL (≈ 62.9 µM) with Bacillus subtilis [16]; 50 µg/mL (≈ 126 µM) with Klebsiella pneumoniae [22]; 100 µg/mL (≈ 252 µM) in the assay with Proteus vulgaris [23]; 100 µg/mL (≈ 252 µM) against Fusarium solani [17]; 50 µg/mL (≈ 126 µM) in the assay with Curvularia lunata [18]. In addition, 50 µg/mL (≈ 126 µM) was the least that counted as inhibitory in the assay with Aspergillus niger [19] (MIC). Moreover, the outcome in the assay with A549 [24] was Active. The Activity in the assay with A549 [20] and in the assay with A549 [21] was 50% in each case.
